The source made the active and inactive calls. The calls are words filed in the database; no cut-off is given here.
Columns and labels:
[1] = test system: Mus musculus; test: Toxicity in carrageenan treated Albino mouse kidney assessed as edema at 100 mg/kg, po administered 1 hr before carrageenan challenge measured after 4 hrs by hematoxilen eosine staining; type: organism-based; design: dose 100 mg/kg, route oral; details: in vivo
How it was run: (§1)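 Mice given oral doses suspended in 0.5% CMC (vehicle controls) for the carrageenan paw edema experiment. Animals sacrificed 4 h after the paw edema experiments. Liver, stomach and kidneys removed and fixed in 10% formalin, then sections scored microscopically for kidney edema and mononuclear cell infiltration, gastritis/ulceration, and liver fatty change, acute hepatitis/spotty necrosis and cholestasis.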

[2] = test system: Mus musculus; test: Toxicity in carrageenan treated Albino mouse liver assessed as fatty change at 100 mg/kg, po administered 1 hr before carrageenan challenge measured after 4 hrs by hematoxilen eosine staining; type: organism-based; design: dose 100 mg/kg, route oral; details: in vivo; how it was run: as §1
[3] = test system: Mus musculus; test: Toxicity in carrageenan treated Albino mouse stomach assessed as gastric ulcer at 100 mg/kg, po administered 1 hr before carrageenan challenge measured after 4 hrs by hematoxilen eosine staining; type: organism-based; design: dose 100 mg/kg, route oral; details: in vivo; how it was run: as §1
[4] = test system: Mus musculus; test: Antiinflammatory activity in Albino mouse assessed as inhibition of carrageenan-induced foot paw edema at 100 mg/kg, po administered 1 hr before carrageenan challenge measured after 2 hrs; type: functional
How it was run: (§2)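 Fasted mice (water free) dosed orally with suspensions in 0.5% CMC; controls received vehicle only. Right hind paw thickness measured with a dial gauge 1 h after dosing, then carrageenan-induced edema re-measured 2 h later. Effect expressed as percent inhibition of edema versus control; mean of n = 6.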

[5] = test system: Mus musculus; test: Antiinflammatory activity against carrageenan-induced inflammation in Albino mouse air ppouch model assessed as number of polymorphonuclear leukocytes infiltration at 100 mg/kg, po administered 1 hr before carrageenan challenge measured after 4 hrs by air pouch test; type: functional
How it was run: (§3)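 Mice housed in groups of six, food withdrawn the day before with water free. Dosing by oral gavage in 0.5% CMC, with vehicle-only controls. Air pouch made by sc injection of 1 ml air over 3 days. On day 3, 1 ml of 10 mg/ml carrageenan (heat-sterilized, held at 37 °C) injected into the pouch, 1 h after dosing. Killed 4 h later; pouch lavaged with 3 ml PBS-heparin, spun 2000 rpm 15 min 4 °C, PMNL counted by Coulter Counter; n = 6.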

[6] = test system: Mus musculus; test: Toxicity in carrageenan treated Albino mouse liver assessed as acute hepatitis at 100 mg/kg, po administered 1 hr before carrageenan challenge measured after 4 hrs by hematoxilen eosine staining; type: organism-based; design: dose 100 mg/kg, route oral; details: in vivo; how it was run: as §1
[7] = test system: Mus musculus; test: Toxicity in carrageenan treated Albino mouse kidney assessed as […] mononuclear lymphocytes at 100 mg/kg, po administered 1 hr before carrageenan challenge measured after 4 hrs by hematoxilen eosine staining; type: organism-based; design: dose 100 mg/kg, route oral; details: in vivo; how it was run: as §1
[8] = test system: Mus musculus; test: Toxicity in carrageenan treated Albino mouse liver assessed as cholestasis at 100 mg/kg, po administered 1 hr before carrageenan challenge measured after 4 hrs by hematoxilen eosine staining; type: organism-based; design: dose 100 mg/kg, route oral; details: in vivo; how it was run: as §1
[9] = organism: Mus musculus; test: animal or person; details: Albino, po, read-out: INH
[10] = test system: Mus musculus; test: Toxicity in carrageenan treated Albino mouse stomach assessed as gastric ulcer at 10 mg/kg, po administered 1 hr before carrageenan challenge measured after 4 hrs by hematoxilen eosine staining; type: organism-based; design: dose 10 mg/kg, route oral; details: in vivo; how it was run: as §1
[11] = test system: Mus musculus; test: Toxicity in carrageenan treated Albino mouse liver assessed as cholestasis at 10 mg/kg, po administered 1 hr before carrageenan challenge measured after 4 hrs by hematoxilen eosine staining; type: organism-based; design: dose 10 mg/kg, route oral; details: in vivo; how it was run: as §1
[12] = test system: Mus musculus; test: Antiinflammatory activity against carrageenan-induced inflammation in Albino mouse air ppouch model assessed as number of polymorphonuclear leukocytes infiltration at 10 mg/kg, po administered 1 hr before carrageenan challenge measured after 4 hrs by air pouch test; type: functional; how it was run: as §3
[13] = test system: Mus musculus; test: Antiinflammatory activity in Albino mouse assessed as inhibition of carrageenan-induced foot paw edema at 10 mg/kg, po administered 1 hr before carrageenan challenge measured after 2 hrs; type: functional; how it was run: as §2

| SMILES | Activity [1] | Activity [2] | Activity [3] | inhibition in vivo at 100 mg/kg [4] [%] | Activity [5] [×10⁵ /cm'3] | Activity [6] | Activity [7] | Activity [8] | inhibition [4] | inhibition in vivo at 30 mg/kg [9] [%] | Activity [10] | Activity [11] | Activity [12] [×10⁵ /cm'3] | inhibition in vivo at 10 mg/kg [13] [%] |
| --- | --- | --- | --- | --- | --- | --- | --- | --- | --- | --- | --- | --- | --- | --- |
| Cc1cc(C(=O)c2ccc(Br)cc2)ccc1OCCN1CCCCC1 | Non-toxic | Non-toxic | Non-toxic | 67.5 | 31.75 | Non-toxic | Non-toxic | Non-toxic | – | – | – | – | – | – |
| Cc1cc(C(=O)c2ccccc2C)ccc1OCCN1CCCCC1 | Non-toxic | – | Non-toxic | 35.6 | 69.51 | – | Non-toxic | – | – | – | – | – | – | – |
| Cc1cc(C(=O)c2cccc(Cl)c2)ccc1OCCN1CCCCC1 | Non-toxic | – | Non-toxic | 51.4 | 56.26 | – | – | Non-toxic | – | – | – | – | – | – |
| Cc1cccc(C(=O)c2ccc(OCCN3CCCCC3)c(C)c2)c1 | Non-toxic | – | – | 15.4 | 104.76 | Non-toxic | – | Non-toxic | – | – | – | – | – | – |
| Cc1cc(C(=O)c2ccc(F)cc2)ccc1OCCN1CCCCC1 | Non-toxic | Non-toxic | Non-toxic | 60.6 | 32.41 | Non-toxic | Non-toxic | Non-toxic | – | – | – | – | – | – |
| Cc1cc(C(=O)c2ccccc2)ccc1OCCN1CCCCC1 | Non-toxic | – | – | 22.4 | 95.25 | – | Non-toxic | – | – | – | – | – | – | – |
| Cc1ccc(C(=O)c2ccc(OCCN3CCCCC3)c(C)c2)cc1 | Non-toxic | Non-toxic | Non-toxic | – | – | – | Non-toxic | Non-toxic | inactive | – | – | – | – | – |
| COc1ccc2cc([C@H](C)C(=O)O)ccc2c1 [NAPROXEN] | – | – | – | – | – | – | – | – | – | 66.9 | – | – | – | – |
| CCCCC1C(=O)N(c2ccccc2)N(c2ccccc2)C1=O [PHENYLBUTAZONE] | – | – | – | 53.3 | 53.28 | – | – | – | – | – | – | – | – | – |
| Cc1cc(C(=O)c2ccccc2Br)ccc1OCCN1CCCCC1 | Non-toxic | Non-toxic | – | 51.4 | 56.25 | Non-toxic | Non-toxic | Non-toxic | – | – | – | – | – | – |
| Cc1cc(C(=O)c2ccc(Cl)cc2Cl)ccc1OCCN1CCCCC1 | Non-toxic | Non-toxic | Non-toxic | 68.7 | 30.15 | – | Non-toxic | Non-toxic | – | – | – | – | – | – |
| COc1ccc2c(c1)c(CC(=O)O)c(C)n2C(=O)c1ccc(Cl)cc1 [INDOMETHACIN] | – | – | – | – | – | – | – | – | – | – | Toxic | Non-toxic | 68.81 | 32.1 |
| COc1ccc(C(=O)c2ccc(OCCN3CCCCC3)c(C)c2)cc1 | Non-toxic | Non-toxic | – | 51.4 | 56.26 | – | Non-toxic | Non-toxic | – | – | – | – | – | – |

— ChEMBL document CHEMBL1153368, “Benzophenone-N-ethyl piperidine ether analogues--synthesis and efficacy as anti-inflammatory agent” (Bioorg Med Chem Lett, 2009)
